From ChEMBL document CHEMBL4627348, “Synthesis of (1,3,4-thiadiazol-2-yl)-acrylamide derivatives as potential antitumor agents against acute leukemia cells” (Bioorg Med Chem Lett, 2020)
The source made the active and inactive calls. The calls are words filed in the database; no cut-off is given here.

Key:
RS4-11 [1] = experiment: Antiproliferative activity against human RS4:11 cells assessed as growth inhibition at 20 uM after 48 hrs by CCK-8 assay relative to control; format: functional; settings: for inhibition of growth at 20 µM: RS4-11, 48 h, read-out: GI
In short: (§1)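 Single-dose screen at 20 μM in RS4;11 (human ALL), HL-60 (human promyelocytic leukemia) and HEK293T (normal-cell model). Cells exposed 48 h, viability read by CCK-8, growth inhibition ratio expressed relative to control.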

HL-60 [2] = experiment: Antiproliferative activity against human HL60 cells assessed as growth inhibition at 20 uM after 48 hrs by CCK-8 assay relative to control; format: functional; settings: for inhibition of growth at 20 µM: HL-60, 48 h, read-out: GI; in short: as §1
[3] = Cytotoxicity against HEK293T cells assessed as growth inhibition at 20 uM after 48 hrs by CCK8 assay relative to control; format: cell-based, HEK-293T; settings: human, HEK293T cells; read-out: GI; in short: as §1
RS4-11 [4] = experiment: Antiproliferative activity against human RS4:11 cells assessed as growth inhibition after 48 hrs by CCK-8 assay; format: functional, cell-based; settings: RS4-11, 48 h
HL-60 [5] = experiment: Antiproliferative activity against human HL60 cells assessed as growth inhibition after 48 hrs by CCK-8 assay; format: functional, cell-based; settings: HL-60, 48 h
HEK-293T = experiment: Cytotoxicity against human HEK293T cells assessed as growth inhibition after 48 hrs by CCK8 assay; format: cell-based

Row | IC50 (RS4-11 [4]) [µM] | IC50 (HL-60 [5]) [µM] | SMILES | inhibition of growth at 20 µM (RS4-11 [1]) [%] | inhibition of growth at 20 µM (HL-60 [2]) [%] | inhibition at 48 h, 20 µM [3] [%] | IC50 (HEK-293T) [µM] | growth inhibition (GI) (HL-60 [2]) | growth inhibition (GI) (RS4-11 [1])
1 | – | – | N#C/C(=C\c1ccccc1OS(=O)(=O)c1ccc(F)cc1)C(=O)Nc1nnc(Cc2cccc3ccccc23)s1 | 68 | 12 | 15 | – | – | –
2 | – | – | N#C/C(=C\c1ccccc1OS(=O)(=O)c1ccc(Cl)cc1)C(=O)Nc1nnc(Cc2ccc(F)cc2)s1 | 68 | 20 | 6 | – | – | –
3 | 3.67 | 10.9 | COc1ccc(Cc2nnc(NC(=O)/C(C#N)=C/c3ccccc3OS(=O)(=O)c3ccc([N+](=O)[O-])cc3)s2)cc1 | 70 | 51 | 17 | > 50 | – | –
4 | – | – | N#C/C(=C\c1ccccc1OS(=O)(=O)c1ccccc1[N+](=O)[O-])C(=O)Nc1nnc(Cc2ccc(F)cc2)s1 | 61 | 35 | 6 | – | – | –
5 | – | – | N#C/C(=C\c1ccccc1OS(=O)(=O)c1ccc(F)cc1)C(=O)Nc1nnc(Cc2ccc(Cl)cc2)s1 | 64 | 20 | 14 | – | – | –
6 | – | – | Cc1ccc(Cc2nnc(NC(=O)/C(C#N)=C/c3ccccc3OS(=O)(=O)c3ccc([N+](=O)[O-])cc3)s2)cc1 | 64 | 17 | 9 | – | – | –
7 | 4.02 | – | COc1ccc(Cc2nnc(NC(=O)/C(C#N)=C/c3ccccc3OS(=O)(=O)c3ccc(Cl)cc3)s2)cc1 | 79 | – | 34 | > 50 | – | –
8 | – | – | Cc1ccc(Cc2nnc(NC(=O)/C(C#N)=C/c3ccccc3OS(=O)(=O)c3ccc(Cl)cc3)s2)cc1 | 72 | 38 | 8 | – | – | –
9 | – | – | CS(=O)(=O)Oc1ccc(/C=C(\C#N)C(=O)Nc2nnc(-c3cccs3)s2)cc1 | 13 | – | 19 | – | inactive | –
10 | 1.06 | 3.17 | COc1ccc(S(=O)(=O)Oc2ccccc2/C=C(\C#N)C(=O)Nc2nnc(Cc3ccccc3)s2)cc1 | 78 | 100 | 23 | > 50 | – | –
11 | – | – | N#C/C(=C\c1cccc(NS(=O)(=O)c2ccc(F)cc2)c1)C(=O)Nc1nnc(-c2cccs2)s1 | 22 | – | 29 | – | inactive | –
12 | > 20 | 8.75 | Cc1ccc(S(=O)(=O)Oc2cccc(/C=C(\C#N)C(=O)Nc3nnc(-c4cccs4)s3)c2)cc1 | 25 | 62 | 43 | > 20 | – | –
13 | – | – | Cc1ccc(S(=O)(=O)Oc2ccccc2/C=C(\C#N)C(=O)Nc2nnc(Cc3ccccc3)s2)cc1 | 69 | 16 | 15 | – | – | –
14 | – | – | Cc1ccc(Cc2nnc(NC(=O)/C(C#N)=C/c3ccccc3OS(=O)(=O)c3ccc(C)cc3)s2)cc1 | 66 | 17 | 22 | – | – | –
15 | – | – | N#C/C(=C\c1ccccc1OS(=O)(=O)c1ccccc1[N+](=O)[O-])C(=O)Nc1nnc(Cc2ccc(Cl)cc2)s1 | 65 | 19 | 20 | – | – | –
16 | > 20 | 11.5 | Cc1ccc(S(=O)(=O)Oc2ccccc2/C=C(\C#N)C(=O)Nc2nnc(C)s2)cc1 | 33 | 78 | 35 | > 20 | – | –
17 | – | – | N#C/C(=C\c1ccccc1OS(=O)(=O)c1ccc(Cl)cc1)C(=O)Nc1nnc(Cc2ccccc2)s1 | 73 | 26 | 25 | – | – | –
18 | 1.36 | 4.7 | COc1ccc(S(=O)(=O)Oc2ccccc2/C=C(\C#N)C(=O)Nc2nnc(Cc3cccc4ccccc34)s2)cc1 | 78 | 98 | 29 | > 50 | – | –
19 | – | – | Cc1ccc(S(=O)(=O)Oc2ccccc2/C=C(\C#N)C(=O)Nc2nnc(Cc3cccc4ccccc34)s2)cc1 | 73 | 19 | 23 | – | – | –
20 | – | – | N#C/C(=C\c1cccc(OS(=O)(=O)c2cccs2)c1)C(=O)Nc1nnc(-c2cccs2)s1 | – | 30 | 50 | – | – | inactive
21 | – | – | N#C/C(=C\c1ccccc1OS(=O)(=O)c1ccc([N+](=O)[O-])cc1)C(=O)Nc1nnc(-c2cccs2)s1 | 40 | 23 | 33 | – | – | –
22 | – | – | N#C/C(=C\c1ccccc1OS(=O)(=O)c1ccc([N+](=O)[O-])cc1)C(=O)Nc1nnc(Cc2ccc(Cl)cc2)s1 | 66 | 34 | 19 | – | – | –

Row | IC50 (RS4-11 [4]) [µM] | IC50 (HL-60 [5]) [µM] | SMILES | inhibition of growth at 20 µM (RS4-11 [1]) [%] | inhibition of growth at 20 µM (HL-60 [2]) [%] | inhibition at 48 h, 20 µM [3] [%] | IC50 (HEK-293T) [µM] | growth inhibition (GI) (HL-60 [2]) | growth inhibition (GI) (RS4-11 [1])
23 | 10.5 | 17.5 | N#C/C(=C\c1ccccc1OS(=O)(=O)c1ccc(C(F)(F)F)cc1)C(=O)Nc1nnc(-c2cccs2)s1 | 58 | 55 | 57 | 12.3 | – | –
24 | – | – | N#C/C(=C\c1ccccc1OS(=O)(=O)c1ccc(Cl)cc1)C(=O)Nc1nnc(-c2cccs2)s1 | 22 | 17 | 46 | – | – | –
25 | – | – | N#C/C(=C\c1ccccc1OS(=O)(=O)c1ccc(Cl)cc1)C(=O)Nc1nnc(Cc2ccc(Cl)cc2)s1 | 64 | 15 | 14 | – | – | –
26 | – | – | Cc1ccc(S(=O)(=O)Oc2cccc(/C=C(\C#N)C(=O)Nc3nnc(-c4ccccc4Cl)s3)c2)cc1 | 44 | 67 | 55 | – | – | –
27 | – | – | Cc1ccc(Cc2nnc(NC(=O)/C(C#N)=C/c3ccccc3OS(=O)(=O)c3ccc(F)cc3)s2)cc1 | 73 | 11 | 11 | – | – | –
28 | – | – | N#C/C(=C\c1ccccc1OS(=O)(=O)c1ccc(OC(F)(F)F)cc1)C(=O)Nc1nnc(-c2cccs2)s1 | 39 | 48 | 42 | – | – | –
29 | – | – | Cc1ccc(S(=O)(=O)Oc2cccc(/C=C(\C#N)C(=O)Nc3nnc(-c4ccccc4)s3)c2)cc1 | 35 | 63 | 52 | – | – | –
30 | – | – | N#C/C(=C\c1ccccc1OS(=O)(=O)c1ccc([N+](=O)[O-])cc1)C(=O)Nc1nnc(Cc2cccc3ccccc23)s1 | 58 | 18 | 25 | – | – | –
31 | – | – | N#C/C(=C\c1ccccc1OS(=O)(=O)c1ccc(Cl)cc1)C(=O)Nc1nnc(Cc2cccc3ccccc23)s1 | 68 | 15 | 16 | – | – | –
32 | – | – | Cc1ccc(S(=O)(=O)Oc2ccccc2/C=C(\C#N)C(=O)Nc2nnc(Cc3ccc(F)cc3)s2)cc1 | 72 | – | 16 | – | inactive | –
33 | – | – | N#C/C(=C\c1ccccc1OS(=O)(=O)c1ccc(F)cc1)C(=O)Nc1nnc(Cc2ccccc2)s1 | 69 | 22 | 6 | – | – | –
34 | – | – | N#C/C(=C\c1ccccc1OS(=O)(=O)c1ccccc1[N+](=O)[O-])C(=O)Nc1nnc(Cc2ccccc2)s1 | 71 | 12 | 10 | – | – | –
35 | – | – | N#C/C(=C\c1ccccc1OS(=O)(=O)c1ccc([N+](=O)[O-])cc1)C(=O)Nc1nnc(Cc2ccc(F)cc2)s1 | 55 | 18 | 8 | – | – | –
36 | – | – | Cc1ccc(S(=O)(=O)Oc2ccccc2/C=C(\C#N)C(=O)Nc2nnc(Cc3ccc(Cl)cc3)s2)cc1 | 69 | 15 | 20 | – | – | –
37 | – | – | COc1ccc(Cc2nnc(NC(=O)/C(C#N)=C/c3ccccc3OS(=O)(=O)c3ccc(C)cc3)s2)cc1 | 70 | 25 | 21 | – | – | –
38 | – | – | COc1ccc(Cc2nnc(NC(=O)/C(C#N)=C/c3ccccc3OS(=O)(=O)c3ccccc3[N+](=O)[O-])s2)cc1 | 68 | 25 | 18 | – | – | –
39 | – | – | Cc1ccc(Cc2nnc(NC(=O)/C(C#N)=C/c3ccccc3OS(=O)(=O)c3ccccc3[N+](=O)[O-])s2)cc1 | – | 33 | 6 | – | – | inactive
40 | – | – | Cc1ccc(S(=O)(=O)Oc2ccccc2/C=C(\C#N)C(=O)Nc2nnc(Cc3cccc(F)c3)s2)cc1 | 56 | 11 | 9 | – | – | –
41 | – | – | COc1ccc(Cc2nnc(NC(=O)/C(C#N)=C/c3ccccc3OS(=O)(=O)c3ccc(F)cc3)s2)cc1 | 80 | 25 | 6 | – | – | –
42 | – | – | N#C/C(=C\c1ccccc1OS(=O)(=O)c1ccc(Cl)cc1)C(=O)Nc1nnc(Cc2cccc(F)c2)s1 | 71 | 42 | 29 | – | – | –
43 | – | – | Cc1nnc(NC(=O)/C(C#N)=C/c2cccc(OS(C)(=O)=O)c2)s1 | 33 | 20 | 20 | – | – | –
44 | – | – | N#C/C(=C\c1ccccc1OS(=O)(=O)c1ccc(F)cc1)C(=O)Nc1nnc(Cc2cccc(F)c2)s1 | 72 | 22 | 17 | – | – | –
